Many of the other results were omitted from the sample, so hits are more common in it than they were.
PGC1a Ac signal: raises PGC1a acetylation signal in U2OS cells. 350,000 tested, 0.21% active. AID 651723. activation, % at 15.6 µM. U2OS PGC1a acetylation AlphaScreen, overnight;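 active = every replicate reaching activation of at least 50%, whatever the mean replicate activation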;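 note: hits raise the AlphaScreen acetylation signal above neutral controls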
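Test system: U2OS cells expressing flag-PGC1a plus GCN5; Amount: 7000 U2OS cells per well; Compound: single test concentration per compound; Incubation: compound overnight at 37 °C, each detection step 1 h RT; Signal: AlphaScreen lysate read.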
Each line names hits and unclear results; the compound was inactive in the other large screens.

CCOC(=O)c1c(NC(=O)c2c(Br)cnn2CC)sc(C)c1C	PGC1a Ac signal 83
OC(c1ccc(Cl)cc1Cl)C(Cc1cccnc1)n1cncn1 (stereo not given)	PGC1a Ac signal 59
Cc1cc(C)nc(SCC(=O)OCN2C(=O)c3ccccc3C2=O)n1	PGC1a Ac signal 67
O=C(NCc1ccccc1)C1Cc2c(-c3ccc4c(c3)OCO4)ccnc2O1 (stereo not given)	PGC1a Ac signal 133
O=CNc1ccc2c(c1)Cc1cc([N+](=O)[O-])ccc1-2	PGC1a Ac signal 54.4
CCCNC(=O)[C@H]1[C@H](CO)[C@H]2Cn3c(ccc(-c4ccccc4)c3=O)[C@H]2N1C(=O)C1CC1	none
CCOC(=O)C1CCN(C2=NC(=O)/C(=C/c3ccc(O)cc3)S2)CC1	none
O=C(NCc1cccnc1)/C(=C\c1ccc(-c2cccc(Cl)c2)o1)S(=O)(=O)c1ccccc1	PGC1a Ac signal 76
CCC(=O)NC1(Cc2ccc(O)cc2)CCCCC1	none
COc1ccc(CCNC(=O)COC(=O)c2ccco2)cc1OC	PGC1a Ac signal 108
CCCS(=O)(=O)c1nnnn1-c1cccc(OC)c1	PGC1a Ac signal 73
O=C(NCc1cccnc1)c1ccc(NC(=O)c2cccc([N+](=O)[O-])c2)cc1	PGC1a Ac signal 170.7
COc1ccc(S(=O)(=O)N2CC[C@@H]3[C@H](CO)Nc4ccc(-c5ccccc5F)cc4[C@@H]32)cc1	PGC1a Ac signal 51
C[C@H](NC(=O)C[C@H]1CC[C@@H](NC(=O)C2CC2)[C@H](CO)O1)c1ccccc1	none
CCOc1ccccc1C(=O)NCCCCCC(=O)O	none
Cc1c(/C=N/Nc2nc3ccccc3[nH]2)c2ccccc2n1C	PGC1a Ac signal 121
CC1C(=O)CCCCCCCCCC2C1(N1CCOCC1)CS2(=O)=O (stereo not given)	PGC1a Ac signal 61
C[C@@H]1CN([C@H](C)CO)C(=O)c2cc(-c3ccccc3)cnc2O[C@@H]1CN(C)C(=O)Cc1ccccc1	none
COc1ccc2nc(NCc3cccnc3)sc2c1	none
CC(=O)c1cccc(-c2ccnc3c2CC(C(=O)NCC2CC2)O3)c1 (stereo not given)	PGC1a Ac signal 58
CCSC1=N/C(=C\c2ccccc2)C(=O)N1c1ccc(OC)cc1	none
CC(C)(C)c1ccc(NC(=O)N2CCCN(c3ccc([N+](=O)[O-])cn3)CC2)cc1	PGC1a Ac signal 186
COc1ccccc1CN1C[C@@H]2C[C@@H](c3cccc(C)n3)N3CCC[C@@]23C1=O	none
NC(=O)c1ccc(NC(=O)C#Cc2ccccc2)cc1	PGC1a Ac signal 203
C[C@@H]1CN([C@H](C)CO)C(=O)c2cccc(NC(=O)C3CCCCC3)c2O[C@@H]1CN(C)CC1CCCCC1	none
CCOC(=O)C1CCCN(C(=O)CSc2ccc(Br)cc2)C1 (stereo not given)	none
O=C(CCC1CCN(Cc2ccccc2Cl)CC1)NC1CC1	none
CC(=O)N1CCN(C(C)=O)C1c1ccccc1	none
Cn1nnnc1SC1CC(=O)N(c2ccccc2)C1=O (stereo not given)	none
C[C@@H]1CN([C@H](C)CO)C(=O)CCCn2nncc2CO[C@H]1CN(C)S(=O)(=O)c1cn(C)cn1	none
COc1ccccc1CN1CCCC(C(=O)N(C)Cc2ccccc2)C1 (stereo not given)	none
CC(=O)c1ccc(NC(=O)c2ccc([N+](=O)[O-])o2)cc1	PGC1a Ac signal 101
O=[N+]([O-])c1c(NCCCO)cc(Sc2nc3ccccc3s2)c2nonc12	none
CCN(CC)C(=O)c1sc(NC(=O)c2ccncc2)c(C(=O)OC)c1C	none
COc1ccc(CN(Cc2cc3ccc(C)cc3[nH]c2=O)Cc2nnnn2C2CCCC2)cc1	none
CCOC(=O)C1(Cc2cccc(Cl)c2)CCCN(C(=O)c2cccnc2)C1 (stereo not given)	none
O=C(OCc1ccccc1)N1CCC2CC1c1cc(-c3ccc(F)cc3)ccc12 (stereo not given)	none
Cc1ccc(O)c(NC(=O)c2ccc3c(c2)C(=O)N(CC(C)C)C3=O)c1	none
CNc1ccc2ncc(-c3ccc(OC)c(OC)c3)n2n1	none
CCC1NC(=S)N(C2CCCCC2)C1=O (stereo not given)	none
C[C@@H]1CN([C@@H](C)CO)C(=O)c2cccc(NC(=O)C3CCCCC3)c2O[C@@H]1CN(C)CC1CCCCC1	none
CCCCCCCCC(=O)O	none
O=C1CC(Sc2nnc(-c3ccccc3O)o2)C(=O)N1c1ccccc1 (stereo not given)	PGC1a Ac signal 86.4
O=C(O)c1ccccc1C(=O)N1CCN(C(=O)c2ccccc2Cl)CC1	none
C=CS(=O)(=O)N(Cc1ccccc1Br)[C@H](CO)Cc1ccccc1	none
CC(C)(C)Cc1nnc(NS(=O)(=O)c2ccc(F)cc2)s1	none
O=C(N/N=C/C(Br)=C/c1ccccc1)c1cccs1	PGC1a Ac signal 166

Bioassay records (PubChem BioAssay)
